# According to ChEMBL document CHEMBL1132346, “New type of febrifugine analogues, bearing a quinolizidine moiety, show potent antimalarial activity against Plasmodium malaria parasite” (J Med Chem, 1999):
# Values joined by “and” are separate entries in the source; they are usually repeats but may differ in a detail not shown here. Equal entries are not always repeated.
# Experiments:
# Plasmodium falciparum [1] = test: In vitro antimalarial activity against chloroquine-sensitive Plasmodium falciparum FCR3; assay type: functional, organism-based
# Mus musculus [2] = test: Compound was tested for antimalarial activity against mice (Mus musculus) malaria parasite Plasmodium berghei in vivo and the samples were administarted intraperitoneally.; assay type: functional; conditions: for ED50: ip
# [3] = Selectivity is the ratio of antimalarial activity and cytotoxicity; assay type: functional
# Method in brief: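 Ratio of antimalarial activity to cytotoxicity, with cytotoxicity measured against FM3A mouse mammary cells.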
# Plasmodium falciparum [4] = test: In vitro antimalarial activity against chloroquine-resistant Plasmodium falciparum K1; assay type: functional, organism-based
# FM3A = test: Compound was tested for cytotoxicity against FM3A mouse mammary cells.; assay type: functional, cell-based
# Plasmodium berghei = test: In vivo antimalarial activity against Plasmodium berghei infected mice (Mus musculus) by intraperitoneal dose; assay type: functional
# Mus musculus [5] = test: Compound was tested for antimalarial activity against mice (Mus musculus) malaria parasite Plasmodium berghei in vivo mice (Mus musculus) and the samples were administarted intraperitoneally.; assay type: functional
SMILES,EC50 (Plasmodium falciparum [1]),ED90 (Mus musculus [2]),ED50 (Mus musculus [2]),Selectivity [3],EC50 (Plasmodium falciparum [4]),EC50 (FM3A),ED90 (Plasmodium berghei),ED50 (Plasmodium berghei; ip),ED90 (Mus musculus [5])
CC1(C)[C@@H](n2cnc3ccccc3c2=O)C(=O)C[C@@H]2[C@@H](O)CCCN21,1.6 nM,19.4 µM/kg,7.3 µmol/kg,238 and 127,3 nM,380 nM,–,–,–
CC1(C)[C@H](n2cnc3ccccc3c2=O)C(=O)C[C@H]2[C@@H](O)CCCN21,2.8 nM,–,76 µmol/kg,857 and 571,4.2 nM,2400 nM,–,–,–
"O=C(C[C@@H]1NCCC[C@H]1O)Cn1cnc2ccccc2c1=O (single isomer, unassigned) [FEBRIFUGINE]",0.7 nM,5 µM/kg,1 µmol/kg,243 and 142,1.2 nM,170 nM,–,–,–
C[C@@H]1CC[C@H]2[C@@H](C)C(=O)O[C@@H]3O[C@@]4(C)CC[C@@H]1[C@]32OO4 [ARTEMISININ],–,–,–,–,–,–,46 µM/kg,17.7 µmol/kg,–
O=c1c2ccccc2ncn1CC1(O)C[C@@H]2NCCC[C@@H]2O1 (some centres undefined) [ISOFEBRIFUGINE],3.4 nM,–,–,53 and 100,1.8 nM,180 nM,–,–,5 µM/kg
CCN(CC)CCCC(C)Nc1ccnc2cc(Cl)ccc12 (centres undefined) [CHLOROQUINE],18 nM,9.4 µM/kg,4.7 µmol/kg,–,130 nM,32000 nM,–,–,–
